Laboratory results from PMC6800172 (The American journal of Chinese medicine, 2017).

Tests used:
[1] = test system: human LNCaP/AR-Luc cells; test: LNCaP/AR-Luc xenograft growth in SCID-NSG mice; type: in vivo; details: decursinol 4.5 mg/mouse/day gavage, 7 days per week, vs vehicle
Outline: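 Male SCID-NSG mice (n=20/group) received daily gavage in EPTG 3:6:1:20 (300 μL) starting 7 days before s.c. inoculation of 20,000 LNCaP/AR-Luc cells (1:1 Matrigel:serum-free medium, lower right flank). Caliper measurement twice weekly; volume = (L×W²)/2. Tumors weighed at necropsy. Only the 10 largest tumors per group were analyzed; mean ± SD.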

[2] = Stability of dosing preparation in EPTG excipient formula; type: physicochemical
[3] = test system: LNCaP/AR-luc xenograft tumor; test: Histopathology of H&E stained xenograft tumor sections; type: in vivo, human; details: vs vehicle groups within each experiment
Outline: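 Tumors dissected at necropsy and fixed in neutral-buffered formalin. H&E-stained sections were examined for necrotic areas, hemorrhage and intravascular cancer-cell emboli.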

[4] = Subchronic; type: in vivo, mouse; details: for Body Weight / Organ height (Mean ± SD) Brain / Organ height (Mean ± SD) Heart / Organ height (Mean ± SD) Kidney / Organ height (Mean ± SD) Liver / Organ height (Mean ± SD) Lung / Organ height (Mean ± SD) Prostate / Organ height (Mean ± SD) Spleen / Organ height (Mean ± SD) Testes: male CD-1 mice, N=6
Outline: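 24 male CD-1 mice (acclimated 2 weeks) were stratified by weight into 4 groups (N=6). They were gavaged daily, 7 days/week, for 4 weeks with 80, 120 or 160 mg/kg in EPTG 3:6:1:5, or 200 μL vehicle. Body weight was measured weekly, with the dose adjusted to it. At euthanasia organs were weighed, and plasma taken 3 h after the last dose was assayed by HPLC; […].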

[5] = test system: human LNCaP/AR-Luc cells; test: Lung metastasis of LNCaP/AR-Luc xenograft by ex vivo bioluminescence imaging; type: in vivo; details: SCID-NSG mice, decursinol 4.5 mg/mouse/day gavage; control 100% (10 out of 10)
[6] = Plasma decursinol by HPLC at 3 h after the last dose in SCID-NSG mice; type: in vivo, mouse
Outline: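 Plasma was collected 3 h after the last daily gavage dose (4.5 mg/mouse in EPTG 3:6:1:20) from tumor-bearing male SCID-NSG mice. Plasma with chrysin internal standard was extracted twice with ethyl acetate, dried and reconstituted in methanol. HPLC used a C18 column at room temperature with a water/acetonitrile gradient (20–90% over 15 min, then 90% for 8 min) and diode-array detection at 330 nm.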

[7] = Subchronic; type: in vivo, mouse; details: 4 weeks; for Plasma biochemistry (Mean ± SD) ALB / Plasma biochemistry (Mean ± SD) ALP / Plasma biochemistry (Mean ± SD) ALT / Plasma biochemistry (Mean ± SD) AST / Plasma biochemistry (Mean ± SD) Amy / Plasma biochemistry (Mean ± SD) BUN / Plasma biochemistry (Mean ± SD) Chol / Plasma biochemistry (Mean ± SD) Gluc / Plasma biochemistry (Mean ± SD) T.Bili: male CD-1 mice, N=6
Outline: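 After 4 weeks of daily gavage (80, 120 or 160 mg/kg in EPTG 3:6:1:5, or vehicle) in male CD-1 mice, heparinized blood was taken by cardiac puncture at euthanasia. Plasma ALT, AST, ALP, albumin, amylase, BUN, creatinine, glucose, cholesterol and total bilirubin were measured by a veterinary diagnostic laboratory.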

[8] = Single dose pharmacokinetic study in CD-1 mice; type: in vivo; details: male, CD-1, mouse, plasma, po, 120 mg/kg
Outline: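 Male CD-1 mice (7 weeks, ≥1 week on AIN-93M diet) were given a single gavage of 120 mg/kg (3 mg/25 g) in 0.2 mL EPTG 3:6:1:5. Groups of 5–7 were killed at 0.1, 0.25, 0.5, 1, 2, 3, 6, 12 and 24 h. Heparinized cardiac blood was spun at 5000 g for 5 min. Plasma was extracted with ethyl acetate and run on HPLC. AUC0–24h was calculated noncompartmentally; mean ± SEM.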

[9] = Body weight and organ weight of tumor-bearing SCID-NSG mice; type: in vivo; details: decursinol 4.5 mg/mouse/day
[10] = DOH-3: 3 mg per 25 g body weight (120 mg/kg) daily gavage, 4 weeks
[11] = DOH-4: 4 mg per 25 g body weight (160 mg/kg) daily gavage, 4 weeks
[12] = DOH-3: 3 mg per 25 g body weight (120 mg/kg) daily gavage
[13] = DOH-4: 4 mg per 25 g body weight (160 mg/kg) daily gavage

time in uniformly dispersed state after dilution from stock concentrate ([2]; EPTG (3:6:1:20) formula): ≤ 20 min
time remaining as clear solution ([2]; new EPTG (3:6:1:5)): more than 1 hour
plasma decursinol level (3 h post last dose) ([4]; CD-1 mice, 80, 120, and 160 mg decursinol/kg daily gavage, 4 weeks, EPTG 3:6:1:5): increase in a dose-dependent manner
weights of liver, kidney, prostate, spleen, lung, heart, testes and brain ([4]; CD-1 mice, subchronic dosing 4 weeks, 80-160 mg/kg): did not affect
Organ height (Mean ± SD) Brain [4, 10]: 0.53 ± 0.03 g
Organ height (Mean ± SD) Heart [4, 10]: 0.19 ± 0.01 g
Organ height (Mean ± SD) Kidney [4, 10]: 0.59 ± 0.08 g
Organ height (Mean ± SD) Liver [4, 10]: 1.58 ± 0.14 g
Organ height (Mean ± SD) Lung [4, 10]: 0.20 ± 0.02 g
Organ height (Mean ± SD) Prostate [4, 10]: 0.10 ± 0.02 g
Organ height (Mean ± SD) Spleen [4, 10]: 0.09 ± 0.02 g
Organ height (Mean ± SD) Testes [4, 10]: 0.25 ± 0.03 g
Organ height (Mean ± SD) Brain [4, 11]: 0.53 ± 0.02 g
Organ height (Mean ± SD) Heart [4, 11]: 0.20 ± 0.01 g
Organ height (Mean ± SD) Kidney [4, 11]: 0.60 ± 0.08 g
Organ height (Mean ± SD) Liver [4, 11]: 1.54 ± 0.17 g
Organ height (Mean ± SD) Lung [4, 11]: 0.22 ± 0.01 g
Organ height (Mean ± SD) Prostate [4, 11]: 0.12 ± 0.02 g
Organ height (Mean ± SD) Spleen [4, 11]: 0.09 ± 0.02 g
Organ height (Mean ± SD) Testes [4, 11]: 0.24 ± 0.05 g
plasma decursinol level, decursinol dosing over equi-molar D/DA dosing ([6]; SCID-NSG mice, 3 hours after the last dose): 1.7 folds
concentration at 3 h ([6]; male, SCID-NSG, mouse, plasma, oral, 4.5 mg/mouse): 4100 ng/mL
Plasma biochemistry (Mean ± SD) ALB [7, 12]: 2.7 ± 0.2 g/dL
Plasma biochemistry (Mean ± SD) ALP [7, 12]: 47.2 ± 14.6 U/L
Plasma biochemistry (Mean ± SD) Amy [7, 12]: 780.2 ± 70.1 U/L
Plasma biochemistry (Mean ± SD) BUN [7, 12]: 12.3 ± 2.5 mg/dL
Plasma biochemistry (Mean ± SD) Chol [7, 12]: 182.0 ± 38.8 mg/dL
Plasma biochemistry (Mean ± SD) Gluc [7, 12]: 367.3 ± 69.0 mg/dL
Plasma biochemistry (Mean ± SD) T.Bili [7, 12]: 0.27 ± 0.05 mg/dL
Plasma biochemistry (Mean ± SD) ALB [7, 13]: 2.3 ± 0.3 g/dL
Plasma biochemistry (Mean ± SD) ALP [7, 13]: 45.5 ± 9.1 U/L
Plasma biochemistry (Mean ± SD) Amy [7, 13]: 668.0 ± 117.1 U/L
Plasma biochemistry (Mean ± SD) BUN [7, 13]: 14.0 ± 2.2 mg/dL
Plasma biochemistry (Mean ± SD) Chol [7, 13]: 161.0 ± 20.5 mg/dL
Plasma biochemistry (Mean ± SD) Gluc [7, 13]: 408.3 ± 130.0 mg/dL
Plasma biochemistry (Mean ± SD) T.Bili [7, 13]: 0.32 ± 0.10 mg/dL
AUC(0-t) [8]: 193 µg·h/mL
SMILES: CC1(C)Oc2cc3oc(=O)ccc3cc2C[C@@H]1O [decursinol]
decreased LNCaP/AR-Luc xenograft tumor growth (top 10 tumors) [1]: 75%
necrosis extent in tumor sections [3]: did not noticeably differ
body weight change ([4]; CD-1 mice, daily gavage as high as 4 mg/25 g or 160 mg per kg, 4 weeks): did not cause body weight change
Body Weight [4, 10]: 35.97 ± 2.10 g
Body Weight [4, 11]: 35.38 ± 1.71 g
lung metastasis rate [5]: 60%
plasma biochemistry (ALP, AST, ALT, Amy, ALB, BUN, Gluc, Chol, T. Bili) ([7]; CD-1 mice, among the 4 groups): not statistically different
Plasma biochemistry (Mean ± SD) ALT [7, 12]: 34.3 ± 21.7 U/L
Plasma biochemistry (Mean ± SD) AST [7, 12]: 82.5 ± 29.6 U/L
Plasma biochemistry (Mean ± SD) ALT [7, 13]: 21.0 ± 7.6 U/L
Plasma biochemistry (Mean ± SD) AST [7, 13]: 72.3 ± 29.9 U/L
weight of liver, kidney, testes and prostate at study termination ([9]; SCID-NSG mice, vs vehicle- or D/DA-treated mice): not statistically different
Body Weight ([9]; tumor-bearing SCID-NSG mice, noticeable at 7-8 weeks of treatment): progressive body weight disadvantage
